Laboratory results as given in ChEMBL document CHEMBL1148280, “Design, synthesis, structural studies, biological evaluation, and computational simulations of novel potent AT(1) angiotensin II receptor antagonists based on the 4-phenylquinoline structure” (J Med Chem, 2004).

species: Oryctolagus cuniculus; experiment: Inhibition of angiotensin II induced contraction in rabbit aortic strips after 60 minutes contact with the compound; format: functional; settings: Aorta, 1 h
Outline: (§1)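 Rabbit aortic strips under 2 g resting tension, isometric recording, equilibrated 1 h. A cumulative Ang II concentration–response curve was run first, then a 30 min washout. Antagonist or vehicle was added at several concentrations before a submaximal (70–80%) Ang II challenge; contact time differed by line. Percent inhibition was regressed to give IC50 with P = 0.05 fiducial limits.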

| SMILES | IC50 [nM] |
| --- | --- |
| CCc1nc2c(C)cc(C)nc2n1Cc1ccc(-c2c(-c3nnn[nH]3)cnc3ccccc23)cc1 | 4 |
| CCCc1nc2c(C)cc(C)nc2n1Cc1ccc(-c2c(C(=O)O)c(N)nc3ccccc23)cc1 | 3.3 |

The next lines start with the values.

| IC50 [nM] | SMILES |
| --- | --- |
| 13 | CCCc1nc2c(C)cc(C)nc2n1Cc1ccc(-c2c(C(=O)O)c(C)nc3ccccc23)cc1 |
| 9.9 | CCCCc1nc(Cl)c(CO)n1Cc1ccc(-c2ccccc2-c2nnn[nH]2)cc1 [LOSARTAN] |

species: Oryctolagus cuniculus; experiment: Inhibition of angiotensin II induced contraction in rabbit aortic strips after 120 minutes contact with the compound; format: functional; settings: Aorta, 2 h; outline: as §1

| IC50 [nM] | SMILES |
| --- | --- |
| 2 | CCc1nc2c(C)cc(C)nc2n1Cc1ccc(-c2c(-c3nnn[nH]3)cnc3ccccc23)cc1 |
| 170 | CCc1nc2c(C)cc(C)nc2n1Cc1ccc(-c2c(C(=O)O)c(=O)n(C)c3ccccc23)cc1 |

molecular target: T1, Type-1 angiotensin II receptor B (Rattus norvegicus, UniProt P29089); experiment: Binding affinity for rat angiotensin II receptor, type 1; settings: not given
T1 sequence (P29089 whole entry): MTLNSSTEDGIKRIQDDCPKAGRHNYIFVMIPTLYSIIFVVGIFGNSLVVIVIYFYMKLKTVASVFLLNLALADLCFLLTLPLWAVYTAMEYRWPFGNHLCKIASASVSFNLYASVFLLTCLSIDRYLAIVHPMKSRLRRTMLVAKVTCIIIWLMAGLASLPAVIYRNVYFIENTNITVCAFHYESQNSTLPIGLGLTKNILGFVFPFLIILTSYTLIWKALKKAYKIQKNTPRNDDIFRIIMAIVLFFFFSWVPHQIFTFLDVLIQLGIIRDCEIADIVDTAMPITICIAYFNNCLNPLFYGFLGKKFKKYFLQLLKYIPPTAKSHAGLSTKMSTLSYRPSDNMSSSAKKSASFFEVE

| SMILES | IC50 [nM] |
| --- | --- |
| CCCc1nc2c(C)cc(C)nc2n1Cc1ccc(-c2c(C(=O)O)c(Cl)nc3ccccc23)cc1 | 7.7 |
| CCCCc1nc2c(C)cc(C)nc2n1Cc1ccc(-c2c(C(=O)O)c(N)nc3ccccc23)cc1 | 13 |
| CCCc1nc2c(C)cc(C)nc2n1Cc1ccc(-c2c(-c3nn[nH]n3)cnc3ccccc23)cc1 | 12 |
| CCCCc1nc2c(C)cc(C)nc2n1Cc1ccc(-c2c(C(=O)O)cnc3ccccc23)cc1 | 41 |
| CCCc1nc2c(C)ccnc2n1Cc1ccc(-c2ccncc2-c2nnn[nH]2)cc1 | 4 |
| CCCc1nc2c(C)ccnc2n1Cc1ccc(-c2cccnc2-c2nn[nH]n2)cc1 | 60 |
| CCCc1nc2c(C)cc(C)nc2n1Cc1ccc(-c2c(C(=O)NS(=O)(=O)c3ccc([N+](=O)[O-])cc3)cnc3ccccc23)cc1 | 106 |
| CCc1nc2c(C)cc(C)nc2n1Cc1ccc(-c2c(-c3nnn[nH]3)cnc3ccccc23)cc1 | 6.9 |
| CCCCc1nc(CCCC)n(Cc2ccc(-c3ncccc3-c3nnn[nH]3)cc2)n1 | 98 |
| CCc1nc2c(C)cc(C)nc2n1Cc1ccc(-c2ncccc2-c2nn[nH]n2)cc1 | 18 |
| CCc1nc2c(C)cc(C)nc2n1Cc1ccc(-c2c(C(=O)O)c(N(C)C)nc3ccccc23)cc1 | 29 |
| CCc1nc2c(C)cc(C)nc2n1Cc1ccc(-c2c(C(=O)O)cnc3ccccc23)cc1 | 17 |
| CCc1nc2c(C)cc(C)nc2n1Cc1ccc(-c2c(C(=O)O)c3nnnn3c3ccccc23)cc1 | 52 |
| CCCc1nc2c(C)cc(C)nc2n1Cc1ccc(-c2c(C(=O)O)c(N)nc3ccccc23)cc1 | 4.2 |
| CCCCc1nc(CCCC)n(Cc2ccc(-c3cnccc3-c3nnn[nH]3)cc2)n1 | 150 |
| CCc1nc2c(C)cc(C)nc2n1Cc1ccc(-c2ncccc2C(=O)O)cc1 | 819 |

The next lines start with the values.

| IC50 [nM] | SMILES |
| --- | --- |
| 1.9 | CCCCC(=O)N(Cc1ccc(-c2ccccc2-c2nnn[nH]2)cc1)[C@H](C(=O)O)C(C)C |
| 1 | CCCc1nc2c(C)ccnc2n1Cc1ccc(-c2ccccc2-c2nn[nH]n2)cc1 |
| 66 | CCCNc1nc2ccccc2c(-c2ccc(Cn3c(CC)nc4c(C)cc(C)nc43)cc2)c1C(=O)O |
| 576 | CCc1nc2c(C)cc(C)nc2n1Cc1ccc(-c2c(CC(=O)O)cnc3ccccc23)cc1 |
| 261 | CCCc1nc2c(C)cc(C)nc2n1Cc1ccc(-c2c(C(=O)O)c(O)nc3ccccc23)cc1 |
| 0.8 | CCCc1nc2c(C)cc(C)nc2n1Cc1ccc(-c2ccccc2-c2nn[nH]n2)cc1 |
| 215 | CCc1nc2c(C)cc(C)nc2n1Cc1ccc(-c2c(CC(=O)O)c(Cl)nc3ccccc23)cc1 |
| 33 | CCc1nc2c(C)cc(C)nc2n1Cc1ccc(-c2c(C(=O)O)ccc3ccccc23)cc1 |
| 492 | CCCN(CCC)c1nc2ccccc2c(-c2ccc(Cn3c(CC)nc4c(C)cc(C)nc43)cc2)c1C(=O)O |
| 9 | CCCc1nc2c(C)cc(C)nc2n1Cc1ccc(-c2c(C(=O)O)c(C)nc3ccccc23)cc1 |
| 13 | CCc1nc2c(C)cc(C)nc2n1Cc1ccc(-c2c(C(=O)O)c(N)nc3ccccc23)cc1 |
| 5.6 | CCCCc1nc(CCCC)n(Cc2ccc(-c3ccccc3-c3nnn[nH]3)cc2)n1 |
| 13 | CCc1nc2c(C)cc(C)nc2n1Cc1ccc(-c2c(C(=O)O)c(NC)nc3ccccc23)cc1 |
| 250 | CCCCc1nc(CCCC)n(Cc2ccc(-c3ccncc3-c3nnn[nH]3)cc2)n1 |
| 326 | CCc1nc2c(C)cc(C)nc2n1Cc1ccc(-c2c(C(=O)O)c(=O)n(C)c3ccccc23)cc1 |
| 74 | CCc1nc2c(C)cc(C)nc2n1Cc1ccc(-c2c(C(=O)O)c(OC)nc3ccccc23)cc1 |
| 110 | CCCCc1nc(CCCC)n(Cc2ccc(-c3cccnc3-c3nnn[nH]3)cc2)n1 |
| 0.4 | CCc1nc2c(C)cc(C)nc2n1Cc1ccc(-c2ccccc2-c2nnn[nH]2)cc1 [L-158809] |
